These results are taken from ChEMBL document CHEMBL1153241, “2,3,5-Trisubstituted pyridines as selective AKT inhibitors-Part I: Substitution at 2-position of the core pyridine for ROCK1 selectivity” (Bioorg Med Chem Lett, 2010).

What is called IC50 is the concentration at which inhibition is half-maximal.

Assay [1] addresses T1, RAC-alpha serine/threonine-protein kinase (Homo sapiens, UniProt P31749). Briefly: Inhibition of full length AKT1.
Assay [2] has as its target Rho-associated protein kinase 1 (Homo sapiens, UniProt Q13464). In words: Inhibition of ROCK1.
Assay [3] is described as follows: Selectivity ratio of IC50 for ROCK1 to IC50 for AKT1.
For assay [4], the target named is T1, RAC-alpha serine/threonine-protein kinase. In words: Inhibition of truncated AKT1. In short, it runs like this:
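AKT1 construct truncated to lack the PH domain. IC50 measured with ATP at or below its Km. At least two determinations (n ≥ 2).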

Assay [5] shares this target. In words: Inhibition of AKT1 in human BT474 cells assessed as phosphorylation of GSK3. It is filed as cell-based, BT-474.

Each structure is given as a SMILES string. A value given as a limit tells only on which side of the number the result lay.

Sequence of Rho-associated protein kinase 1 (Q13464 whole entry): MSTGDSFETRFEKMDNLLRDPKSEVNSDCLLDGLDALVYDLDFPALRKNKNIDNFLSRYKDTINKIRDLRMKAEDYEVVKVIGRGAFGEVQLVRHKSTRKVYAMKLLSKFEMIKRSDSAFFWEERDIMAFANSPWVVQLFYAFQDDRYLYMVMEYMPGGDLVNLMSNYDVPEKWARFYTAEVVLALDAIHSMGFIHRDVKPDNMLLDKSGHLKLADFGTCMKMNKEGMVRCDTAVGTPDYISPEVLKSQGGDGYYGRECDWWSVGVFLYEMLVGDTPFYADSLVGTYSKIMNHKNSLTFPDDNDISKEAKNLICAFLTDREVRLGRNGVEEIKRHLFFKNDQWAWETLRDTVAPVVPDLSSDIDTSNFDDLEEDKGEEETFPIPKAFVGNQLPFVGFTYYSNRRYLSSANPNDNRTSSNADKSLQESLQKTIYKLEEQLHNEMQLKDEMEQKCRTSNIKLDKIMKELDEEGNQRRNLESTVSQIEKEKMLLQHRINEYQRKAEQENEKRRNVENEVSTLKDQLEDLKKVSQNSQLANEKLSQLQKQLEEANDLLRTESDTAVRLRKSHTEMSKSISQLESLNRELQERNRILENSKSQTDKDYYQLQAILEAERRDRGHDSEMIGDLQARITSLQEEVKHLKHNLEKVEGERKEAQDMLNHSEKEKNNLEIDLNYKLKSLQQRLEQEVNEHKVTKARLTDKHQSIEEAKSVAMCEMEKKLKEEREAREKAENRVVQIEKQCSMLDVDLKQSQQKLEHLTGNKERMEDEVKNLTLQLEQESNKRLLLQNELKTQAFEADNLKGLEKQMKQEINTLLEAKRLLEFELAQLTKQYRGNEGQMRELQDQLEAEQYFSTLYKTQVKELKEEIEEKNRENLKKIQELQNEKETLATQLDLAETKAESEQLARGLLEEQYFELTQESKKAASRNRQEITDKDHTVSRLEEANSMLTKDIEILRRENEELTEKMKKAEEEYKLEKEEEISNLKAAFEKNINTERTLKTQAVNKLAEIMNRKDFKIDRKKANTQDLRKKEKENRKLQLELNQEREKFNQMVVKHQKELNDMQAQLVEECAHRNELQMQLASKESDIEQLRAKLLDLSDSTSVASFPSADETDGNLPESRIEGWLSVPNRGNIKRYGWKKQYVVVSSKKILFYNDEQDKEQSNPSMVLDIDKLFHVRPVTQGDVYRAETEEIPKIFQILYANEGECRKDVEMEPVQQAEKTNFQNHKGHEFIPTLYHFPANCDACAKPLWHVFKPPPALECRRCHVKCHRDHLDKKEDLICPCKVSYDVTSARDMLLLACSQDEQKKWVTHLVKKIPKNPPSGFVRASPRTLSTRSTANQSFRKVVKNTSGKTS
T1 sequence (P31749 whole entry): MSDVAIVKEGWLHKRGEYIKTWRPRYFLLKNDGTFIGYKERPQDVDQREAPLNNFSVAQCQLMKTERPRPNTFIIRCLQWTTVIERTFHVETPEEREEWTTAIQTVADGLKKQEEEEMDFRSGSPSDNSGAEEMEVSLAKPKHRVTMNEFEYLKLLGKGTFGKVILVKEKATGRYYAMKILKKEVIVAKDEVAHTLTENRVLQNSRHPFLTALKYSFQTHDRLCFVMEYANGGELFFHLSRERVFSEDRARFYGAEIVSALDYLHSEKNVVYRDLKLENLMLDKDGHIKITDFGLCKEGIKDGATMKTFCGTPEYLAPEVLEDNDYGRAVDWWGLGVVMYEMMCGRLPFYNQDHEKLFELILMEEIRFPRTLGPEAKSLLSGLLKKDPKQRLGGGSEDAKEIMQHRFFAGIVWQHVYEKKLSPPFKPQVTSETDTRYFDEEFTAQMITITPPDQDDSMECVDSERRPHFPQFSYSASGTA

In the case of `Cc1n[nH]c2ccc(-c3cc(OC[C@@H](N)Cc4ccccc4)cnc3-c3cc(Cl)ccc3O)cc12`, the 50% inhibitory concentration (IC50) came to 3 nM in assay [1] and 7.6 µM in assay [2]. The Ratio IC50 in assay [3] is over 2000.

`Cc1n[nH]c2ccc(-c3cc(OC[C@@H](N)Cc4ccccc4)cnc3C#CC(C)(C)O)cc12`: the values for the IC50 in assay [2] and in assay [4] were over 10 µM and 10500 nM, respectively.

As for `Cc1n[nH]c2ccc(-c3cc(OC[C@@H](N)Cc4c[nH]c5ccncc45)cnc3-c3ccoc3)cc12`, the IC50 in assay [1] came out at 13 nM; in assay [5] it was 6800 nM.

Take `Cc1n[nH]c2ccc(-c3cc(OC[C@@H](N)Cc4c[nH]c5ncccc45)cnc3-c3ccoc3)cc12`: the values for the IC50 in assay [1] and in assay [5] were 8 nM and 930 nM, respectively.

For `Cc1n[nH]c2ccc(-c3cc(OC[C@@H](N)Cc4ccccc4)cnc3-c3ccco3)cc12`, the IC50 in assay [2] is 1.29 µM; in assay [4], 790 nM.

On to `Cc1n[nH]c2ccc(-c3cc(OC[C@@H](N)Cc4c[nH]c5cccnc45)cnc3-c3ccoc3)cc12`, for which the IC50 in assay [1] worked out at 10 nM; in assay [5] it was 4300 nM.

With `Cc1occc1-c1ncc(OC[C@@H](N)Cc2c[nH]c3ccccc23)cc1-c1ccc2[nH]nc(C)c2c1`, the IC50 in assay [1] worked out at 0.8 nM; in assay [5], 84 nM.

On to `Cc1n[nH]c2ccc(-c3cc(OC[C@@H](N)Cc4c[nH]c5ccccc45)cnc3-c3ccoc3)cc12`, for which, in assay [5], the IC50 was 500 nM.

Take `Cc1n[nH]c2ccc(-c3cc(OC[C@@H](N)Cc4ccccc4)cnc3-c3ccsc3)cc12`: the figures for the IC50 in assay [1] and in assay [2] were 50 nM and 6 µM, respectively.

Regarding `Cc1n[nH]c2ccc(-c3cc(OC[C@@H](N)Cc4ccccc4)cnc3C#CCCO)cc12`, the IC50 in assay [1] is 720 nM; in assay [2], over 10 µM.

On to `COc1ccccc1-c1ncc(OC[C@@H](N)Cc2ccccc2)cc1-c1ccc2[nH]nc(C)c2c1`, for which the results for the IC50 in assay [1] and in assay [2] were 100 nM and over 10 µM, respectively.

With `Cc1n[nH]c2ccc(-c3cc(OC[C@@H](N)Cc4ccccc4)cnc3-c3ccc[nH]3)cc12`, the IC50 in assay [1] was 15 nM; in assay [2], over 10 µM.

Consider `Cc1n[nH]c2ccc(-c3cc(OC[C@@H](N)Cc4c[nH]c5c(F)cccc45)cnc3-c3ccoc3)cc12`, for which the results for the IC50 in assay [1] and in assay [5] were 1 nM and 260 nM, respectively.

On to `Cc1n[nH]c2ccc(-c3cc(OC[C@@H](N)Cc4ccccc4)cnc3-c3ccoc3)cc12`, for which the IC50 turned out to be 10 nM in assay [1] and 5.2 µM in assay [2].

For `Cc1n[nH]c2ccc(-c3cc(OC[C@@H](N)Cc4ccccc4)cnc3-c3cc(F)ccc3O)cc12`, the IC50 in assay [2] was found to be 9.8 µM; in assay [4], 10 nM.

With `Cc1n[nH]c2ccc(-c3cc(OC[C@@H](N)Cc4c[nH]c5cc(F)ccc45)cnc3-c3ccoc3)cc12`, the IC50 in assay [1] was found to be 0.8 nM; in assay [5], 220 nM.

As to `Cc1n[nH]c2ccc(-c3cc(OC[C@@H](N)Cc4ccccc4)cnc3-c3ccccc3)cc12`, the IC50 in assay [1] is 50 nM; in assay [2] it was over 10 µM. For the same molecule, in assay [3], the Ratio IC50 is over 200.

For `Cc1n[nH]c2ccc(-c3cc(OC[C@@H](N)Cc4c[nH]c5ccc(F)cc45)cnc3-c3ccoc3)cc12`, the IC50 in assay [1] came to 1 nM; in assay [5], 360 nM.

With `Cc1n[nH]c2ccc(-c3cc(OC[C@@H](N)Cc4ccccc4)cnc3-c3cccs3)cc12`, the half-maximal inhibitory concentration (IC50) was determined as 79 nM in assay [1] and 2.5 µM in assay [2].

As to `Cc1n[nH]c2ccc(-c3cc(OC[C@@H](N)Cc4ccccc4)cnc3-c3cc(F)cc(F)c3O)cc12`, the IC50 in assay [1] is 63 nM; in assay [2], over 10 µM.

As for `Cc1n[nH]c2ccc(-c3cc(OC[C@@H](N)Cc4ccccc4)cnc3-c3ccc(O)cc3)cc12`, the results for the IC50 in assay [1] and in assay [2] were 500 nM and 1.4 µM, respectively.

Consider `Cc1n[nH]c2ccc(-c3cc(OC[C@@H](N)Cc4ccccc4)cnc3-c3ccccc3O)cc12`, for which the IC50 was 15 nM in assay [1] and 9.5 µM in assay [2].

As for `Cc1n[nH]c2ccc(-c3cc(OC[C@@H](N)Cc4ccccc4)cnc3-c3cccc(O)c3)cc12`, the values for the IC50 in assay [1] and in assay [2] were 79 nM and over 10 µM, respectively.
